Bioassay records (PubChem)
KCNK3 block = human KCNK3 channel inhibitors, primary screen, CHO cells, FluxOR thallium flux, B-score; FluxOR fluorescence; stronger effect = lower value; B-score at 10 µM; actives 0.84% (n = 340,000);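 active means B-score under library mean minus 4 SD, starting fluorescence ratio at most library mean plus 5 SD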;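 further: more negative B-score means stronger inhibition of thallium flux through KCNK3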
hERG protect = hERG rescue from dofetilide block, primary screen, cell-based, CHO-hERG, FluxOR thallium flux, dofetilide IC70; dofetilide IC70 present; activation (rescue from dofetilide block), less the hit threshold, % at 10 µM; actives 0.51% (n = 310,000); AID 1511, 2009;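 active means activation above the mean of controls blocked by dofetilide plus 5 SD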;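 further: thallium influx through hERG after potassium depolarization seen as dye fluorescence rise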
Cl transport mod = KCC2 cotransporter modulators, thallium flux, primary screen, cell-based, HEK293 KCC2, FluoZin-2 fluorescence, MLSMR; Solute carrier family 12 member 5 (Homo sapiens), Q9H2X9; KCC2 cells, thallium flux FluoZin-2 fluorescence; B-score of Tl+ flux slope (higher = more flux/activation; lower = inhibition) at 10 µM; actives 2.2% (n = 190,000); AID 1456, 2008;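 active means thallium flux slope and its plate-corrected score both differing from the plate sample mean at a set confidence after two filtering rounds, in either direction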;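 further: slope of fluorescence scaled to starting intensity during 10 to 20 s after thallium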
KCNQ1 act = potentiators or activators of KCNQ1 channel, primary screen, cell-based, thallium flux, high-throughput | Potassium voltage-gated channel subfamily KQT member 1 (Homo sapiens), P51787 | CHO-K1 KCNQ1, thallium flux FluxOR fluorescence; stronger effect = higher value | B-score at 10 µM | actives 0.35% (n = 310,000);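 active means fluorescence ratio B-score, a plate-corrected score, at least three library SD, with initial intensity B-score within 5 SD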
Target sequence (P51787 whole entry, looked up): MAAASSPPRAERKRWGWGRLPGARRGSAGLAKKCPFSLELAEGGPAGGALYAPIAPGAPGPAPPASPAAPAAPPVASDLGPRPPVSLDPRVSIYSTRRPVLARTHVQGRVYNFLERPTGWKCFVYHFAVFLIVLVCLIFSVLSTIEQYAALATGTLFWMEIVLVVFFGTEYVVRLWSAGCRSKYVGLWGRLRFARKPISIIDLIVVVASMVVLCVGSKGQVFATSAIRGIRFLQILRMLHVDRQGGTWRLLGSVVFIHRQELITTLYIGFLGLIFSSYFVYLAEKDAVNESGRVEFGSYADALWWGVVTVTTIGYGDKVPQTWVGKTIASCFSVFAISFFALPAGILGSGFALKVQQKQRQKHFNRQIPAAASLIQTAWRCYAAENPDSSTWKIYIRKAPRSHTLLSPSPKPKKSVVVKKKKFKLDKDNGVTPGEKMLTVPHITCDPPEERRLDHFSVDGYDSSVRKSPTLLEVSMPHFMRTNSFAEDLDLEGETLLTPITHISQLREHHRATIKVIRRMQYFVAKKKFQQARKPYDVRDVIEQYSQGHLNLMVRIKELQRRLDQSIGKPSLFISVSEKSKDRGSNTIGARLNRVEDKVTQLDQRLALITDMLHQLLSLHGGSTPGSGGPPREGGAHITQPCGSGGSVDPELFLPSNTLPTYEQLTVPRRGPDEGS
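Schedule – 37 °C overnight plating, 90-min dark dye load, 20-min compound pretreatment · System – stable KCNQ1 CHO-K1 line · Probe or stimulus – thallium- and potassium-containing depolarizing buffer · Measured by – kinetic FluxOR fluorescence, 10 s baseline plus 110 s post-stimulus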
KCNK9 inh = KCNK9 potassium channel inhibitors, primary screen, HEK293 cells, thallium flux | FluxOR thallium flux fluorescence; stronger effect = lower value | actives 1.2% (n = 310,000) | B-score at 10 µM;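 active means ratio B-score over 3 SD below the library mean, with starting fluorescence within 5 SD of its mean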;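 further: negative B-score means less thallium flux so channel inhibition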
KCNQ1 block = inhibitors of human KCNQ1 channel, primary screen, cell-based, thallium flux, high-throughput. actives 1.3% (n = 310,000). Potassium voltage-gated channel subfamily KQT member 1 (Homo sapiens), P51787. B-score at 10 µM. CHO-K1 KCNQ1, FluxOR thallium flux fluorescence; stronger effect = higher value. AID 2642, 2010;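 active means compounds whose thallium flux B-score, printed positive for inhibition, exceeds three library SD while starting fluorescence stays within three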;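 further: channel opened by potassium depolarization with thallium stimulus after 20 min compound exposure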
KCC2 secondary = KCC2 modulators in sodium-free buffer, confirmation, cell-based, HEK293 KCC2, thallium flux, secondary assay; shares compounds with Cl transport mod; FluoZin2 fluorescence; stronger effect = higher value; normalised thallium flux (F/F0 slope) at 10 µM; actives 15% (n = 3,700); AID 1713, 2009;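 active means thallium flux slope above the same plate's solvent-only control mean plus 3 SD; inconclusive means the two replicate wells disagree; inactive means no significant difference from solvent-only control wells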
KCC2 bumet counter = thallium flux persisting under bumetanide in KCC2 cells, confirmation, counter-screen for KCC2 modulator project, cell-based, HEK293 KCC2, FluoZin2, secondary assay 3. HEK293-KCC2 + bumetanide/ouabain; stronger effect = higher value. shares compounds with Cl transport mod. normalized thallium flux at 10 µM. actives 49% (n = 3,700). AID 1714, 2009;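 active means thallium entry rate above the same plate's blocked-transporter control wells by more than 3 SD; inconclusive means the two repeat wells disagree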;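 further: raw slope of fluorescence over initial fluorescence between 10 and 20 s after thallium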
KCC2 sec2 = KCC2 modulators without ouabain present, confirmation, cell-based, HEK293 KCC2, thallium flux, FluoZin2, secondary assay 2; normalized thallium flux at 10 µM; actives 23% (n = 3,700); shares compounds with Cl transport mod; AID 1715, 2009; thallium flux FluoZin2 fluorescence; actives lie on both sides; F/F0 rise rate, 10–20 s post-thallium;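 active means thallium flux slope more than 3 SD above or below the plate's solvent-only control mean, mostly below; inconclusive means the two repeat wells disagreed; inactive means no significant shift from solvent-only controls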;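 further: raw slope with 0.1% DMSO as baseline and bumetanide as block control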
HEK293 Tl flux = thallium flux modulation in parental HEK cells, confirmation, counter-screen for KCC2 modulator project, cell-based, counterscreen 1; HEK293 parental cells, thallium flux FluoZin2, ouabain; baseline-ratio fluorescence slope, 10–20 s after thallium; thallium flux rate (normalised fluorescence) at 10 µM; actives 46% (n = 3,700); shares compounds with Cl transport mod;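 active means thallium flux rate significantly above the same plate's solvent-only control wells, beyond their mean plus 3 SD; inconclusive means the two replicate wells gave conflicting results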
KCC2 ouabain = KCC2 inhibitors and activators, ouabain retest, confirmation, HEK-KCC2 cells. shares compounds with Cl transport mod. HEK293-KCC2, thallium flux FluoZin2 fluorescence; bidirectional: low = inhibitor, high = activator. raw Tl+ flux slope (below DMSO = inhibition, above = activation) at 10 µM. actives 48% (n = 3,700). AID 1717, 2009;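 active means thallium flux slope beyond 3 SD from same-plate DMSO control mean in most replicates, usually higher, sometimes lower; inconclusive means repeat tests gave conflicting results; inactive means no significant difference from controls in most replicates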;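 further: slope of initial-normalized fluorescence between seconds 10 and 20 after thallium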
HEK293 Tl flux2 = native HEK Tl+ uptake effects, second counter-screen – HEK cells, counterscreen 2, counter-screen for KCC2 modulator project, confirmation | shares compounds with Cl transport mod | HEK293 parental, thallium flux FluoZin-2 fluorescence slope | thallium flux slope at 10 µM | actives 33% (n = 3,700) | AID 1718, 2009;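 active means thallium flux slope above the same plate's solvent-control mean plus 3 SD in both duplicate wells; inconclusive means duplicate wells that disagreed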;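 further: run without ouabain in cells lacking the KCC2 cotransporter; slope of fluorescence scaled to its starting value between 10 and 20 s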
* marks the source's active call; other numbers are inactive results; i = inactive; ? = inconclusive; . = no result shown. This is a sample that favours compounds with a hit; in the whole collection about 4.1% have one here.

SMILES	KCNK3 block	hERG protect	Cl transport mod	KCNQ1 act	KCNK9 inh	KCNQ1 block	KCC2 secondary	KCC2 bumet counter	KCC2 sec2	HEK293 Tl flux	KCC2 ouabain	HEK293 Tl flux2
Cc1c(NC2=C(Cl)C(=O)N(c3ccccc3)C2=O)c(=O)n(-c2ccccc2)n1C	i	-10.7	-4.35*	i	i	i	?	0.00694	0.0348	0.00445	0.0207	0.0109
COc1cccc(/C=c2\s/c(=C/C(=O)c3ccc(C)cc3)[nH]c2=O)c1OC	i	-5.3	4.67*	i	i	i	0.00547	?	0.0348	0.0113*	0.0261*	?
Nc1nonc1C(=O)NCCN=Cc1ccccc1O	i	-10.0	-4.65*	i	i	i	?	?	0.0319	0.0081	0.0196	0.011
COc1ccc(S(=O)(=O)NCCOc2ccccc2)cc1-n1cnnn1	i	-9.4	-3.8*	i	i	i	0.00777	?	0.0249*	0.00723	0.0169*	0.00974
Cc1cc(N/C=C\c2nnnn2-c2ccccc2)no1	i	-4.7	-0.283	i	i	i	.	.	.	.	.	.
Cc1cc2oc(=O)cc(CN3CCOCC3)c2cc1C	i	-7.5	6.87*	i	i	i	0.00618	0.00527	0.0263*	0.00756	0.018	0.0114
Cc1cccnc1Nc1nc(-c2ccc(O)cc2)cs1	i	-4.7	.	i	i	i	0.00951	0.00561	0.0305	0.00741	0.018	?
COc1ccc(Nc2cc(C)c3ccc(O)cc3n2)cc1	i	-20.8	-2.81	i	i	i	0.00787	0.00547	0.0325	?	0.0232	0.0101
Cc1c(Cl)cccc1NC(=S)N=Nc1c(O)n(CN2CCOCC2)c2ccccc12	i	1.1	47.8*	i	i	i	0.0162*	0.0516*	0.0322	0.0383*	0.0559*	0.0134*
CCOc1nc(NC(=O)NS(=O)(=O)c2cccc(Cl)c2)nc(-c2ccccc2)n1	i	-8.6	0.691	i	i	i	.	.	.	.	.	.
CCOC(=O)/C(C#N)=C1/C=C(C)NC(c2ccccc2O)=N1	i	-7.6	-3.78*	i	i	i	0.00714	0.00364	0.0222*	0.0053*	0.0134*	?
O=C(NCc1ccccc1)c1sc(=S)n2c1[nH]c(=O)c1ccccc12	i	-15.9	20*	i	i	7*	0.0053	0.0649*	?	0.0561*	0.0537*	0.0452*
C=CCn1c(O)c(N=NC(=S)Nc2cccc(C)c2)c2ccccc21	i	19.5*	82.2*	40*	i	i	0.00628	0.0839*	0.0568*	0.0295*	0.0626*	0.0231*
O=C(NCCc1ccccc1)/C(=N\O)c1ccccc1	i	-7.0	.	i	i	i	0.00604	0.00444	?	0.0072	0.0155	0.01
COc1cccc(OC)c1C(=O)NC(=S)Nc1ccc2oc(=O)ccc2c1	i	-6.6	0.0227	i	i	i	.	.	.	.	.	.
COC(=O)C1=C(Nc2ccccc2NC(=O)c2ccccc2C(=O)O)CSC1	i	-5.3	-0.00683	i	i	i	.	.	.	.	.	.
O=C1CCCN1CCC1CCN(C(=S)Nc2ccc(F)cc2)CC1	i	-5.8	0.308	i	i	i	.	.	.	.	.	.
COCCn1c(-c2ccccc2Cl)nc2c(c(=O)c3ccccc3n2C)c1=O	i	-6.5	-4.82*	i	i	i	?	0.00466	0.0213*	0.00583*	0.0104*	0.00895
CC(C)Oc1cccc(C(=O)Nc2ccccc2N2CCOCC2)c1	i	-5.2	-8.53*	i	i	i	0.00806	0.00511	0.0312	0.00692	0.0332	0.0106
Cc1cc(C)c(C#N)c(SCc2nc3ccccc3c(=O)[nH]2)n1	i	-4.2	0.378	i	i	i	.	.	.	.	.	.
O=C(NC(=S)Nc1ccc(N2CCN(C(=O)c3ccccc3)CC2)cc1)c1cccs1	i	-17.1	3.38*	i	i	i	0.0103	0.00968*	0.0333	0.0105*	0.0203	0.0117
COc1cc(NC(=O)Nc2cccc([N+](=O)[O-])c2)cc(OC)c1	i	-4.7	0.144	i	i	i	.	.	.	.	.	.
O=C(COc1cccc2cccnc12)Nc1ccccc1N1CCOCC1	i	-10.1	-5.56*	i	i	i	?	0.00414	0.029	0.00503*	0.0139	?
O=C(COc1ccc(C(=O)c2ccc(F)cc2)cc1)Nc1cccc(S(=O)(=O)N2CCOCC2)c1	i	.	.	.	.	.	.	.	.	.	.	.
CCOC(=O)C1(CC2CC2)CCN(Cc2cn[nH]c2-c2cccc(F)c2)CC1	i	-9.9	.	i	i	i	.	.	.	.	.	.
CC(CCc1ccccc1)NC(=O)c1cccc(F)c1 (stereo not drawn)	i	-5.7	.	i	i	i	.	.	.	.	.	.
